Results published in ChEMBL document CHEMBL1123807, “Aldosterone antagonists. 2. New 7 alpha-(acetylthio)-15,16-methylene spirolactones” (1987).

How the values were obtained:
[1] = molecular target: T1, Progesterone receptor (Oryctolagus cuniculus) (UniProt P06186); assay: Relative binding to progesterone receptor compared to progesterone
T1 sequence (whole entry): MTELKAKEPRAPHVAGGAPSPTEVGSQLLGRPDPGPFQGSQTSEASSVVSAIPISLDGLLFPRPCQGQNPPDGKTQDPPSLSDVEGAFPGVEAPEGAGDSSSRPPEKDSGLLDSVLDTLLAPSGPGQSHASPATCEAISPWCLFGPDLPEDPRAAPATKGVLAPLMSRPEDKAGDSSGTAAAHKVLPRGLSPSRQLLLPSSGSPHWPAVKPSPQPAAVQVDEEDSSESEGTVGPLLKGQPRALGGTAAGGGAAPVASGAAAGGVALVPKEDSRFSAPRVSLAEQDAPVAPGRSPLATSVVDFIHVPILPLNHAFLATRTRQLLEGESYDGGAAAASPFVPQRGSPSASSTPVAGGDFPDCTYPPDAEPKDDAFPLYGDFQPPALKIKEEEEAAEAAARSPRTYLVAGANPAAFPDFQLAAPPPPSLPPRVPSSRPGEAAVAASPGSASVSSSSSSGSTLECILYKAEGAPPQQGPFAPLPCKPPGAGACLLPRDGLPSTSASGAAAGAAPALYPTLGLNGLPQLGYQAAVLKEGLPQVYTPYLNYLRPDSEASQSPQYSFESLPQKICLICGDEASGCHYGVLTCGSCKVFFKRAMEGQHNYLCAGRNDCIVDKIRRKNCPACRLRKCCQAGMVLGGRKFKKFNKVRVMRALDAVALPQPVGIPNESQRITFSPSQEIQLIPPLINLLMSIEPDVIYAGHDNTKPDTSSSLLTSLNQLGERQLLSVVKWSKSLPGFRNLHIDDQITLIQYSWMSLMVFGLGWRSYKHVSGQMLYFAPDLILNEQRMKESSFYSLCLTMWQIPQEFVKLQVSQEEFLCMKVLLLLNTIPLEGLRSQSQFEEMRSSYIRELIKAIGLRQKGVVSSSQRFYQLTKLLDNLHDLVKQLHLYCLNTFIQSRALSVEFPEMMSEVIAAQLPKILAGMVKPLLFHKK
How it was run: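 Competitive binding to progesterone receptor from rabbit uterus using tritiated progesterone as ligand. Competition factor is the multiple of the concentration needed to give displacement equivalent to the standard; a high factor means weak binding.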

[2] = molecular target: T1, Progesterone receptor (Oryctolagus cuniculus); assay: Progestational activity by Clauberg test in rabbits as McPhail index after 3 mg subcutaneous dose; assay type: functional
How it was run: (§1)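 Castrated infantile female New Zealand rabbits (800–1000 g) were primed with estradiol 0.5 μg sc daily for 6 days. They then received compound over 5 days (total 3–100 mg sc or 30–300 mg po).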

[3] = molecular target: T2, Mineralocorticoid receptor (Rattus norvegicus) (UniProt P22199); assay: Antialdosterone activity in rats administered orally compared to Spironolactone(100)
T2 sequence (whole entry): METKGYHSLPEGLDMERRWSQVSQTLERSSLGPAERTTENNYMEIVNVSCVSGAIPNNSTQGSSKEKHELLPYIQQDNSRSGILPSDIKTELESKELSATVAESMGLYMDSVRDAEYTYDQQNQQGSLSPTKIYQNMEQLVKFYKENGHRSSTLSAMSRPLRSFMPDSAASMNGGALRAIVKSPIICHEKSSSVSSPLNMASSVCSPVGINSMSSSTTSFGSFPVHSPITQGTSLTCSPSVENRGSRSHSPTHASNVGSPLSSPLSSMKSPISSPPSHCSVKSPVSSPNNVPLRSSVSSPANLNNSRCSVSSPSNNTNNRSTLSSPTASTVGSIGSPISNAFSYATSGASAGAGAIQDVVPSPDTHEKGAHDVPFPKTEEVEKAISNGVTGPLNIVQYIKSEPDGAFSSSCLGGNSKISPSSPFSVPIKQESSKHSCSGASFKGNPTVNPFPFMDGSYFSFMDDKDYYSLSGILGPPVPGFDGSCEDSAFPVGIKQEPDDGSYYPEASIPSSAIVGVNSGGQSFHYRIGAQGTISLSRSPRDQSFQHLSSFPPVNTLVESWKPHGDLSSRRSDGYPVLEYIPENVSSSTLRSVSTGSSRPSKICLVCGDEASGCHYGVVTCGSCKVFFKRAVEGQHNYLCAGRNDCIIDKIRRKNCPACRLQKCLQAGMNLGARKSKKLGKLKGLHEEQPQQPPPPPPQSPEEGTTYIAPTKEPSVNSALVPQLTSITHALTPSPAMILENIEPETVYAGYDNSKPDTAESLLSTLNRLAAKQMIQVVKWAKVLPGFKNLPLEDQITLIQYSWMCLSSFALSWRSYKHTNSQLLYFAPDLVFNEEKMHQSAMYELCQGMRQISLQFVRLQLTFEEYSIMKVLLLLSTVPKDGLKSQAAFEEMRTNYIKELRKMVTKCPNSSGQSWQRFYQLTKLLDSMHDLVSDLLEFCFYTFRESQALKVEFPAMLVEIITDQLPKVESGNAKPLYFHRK

[4] = molecular target: T1, Progesterone receptor (Oryctolagus cuniculus); assay: Progestational activity by Clauberg test in rabbits as McPhail index after 100 mg subcutaneous dose; assay type: functional; how it was run: as §1
[5] = molecular target: T1, Progesterone receptor (Oryctolagus cuniculus); assay: Progestational activity by Clauberg test in rabbits as McPhail index after 10 mg subcutaneous dose; assay type: functional; how it was run: as §1
[6] = molecular target: T1, Progesterone receptor (Oryctolagus cuniculus); assay: Progestational activity by Clauberg test in rabbits as McPhail index after 30 mg subcutaneous dose; assay type: functional; how it was run: as §1
Rattus norvegicus [7] = species: Rattus norvegicus; assay: Ovulation inhibitory activity in rats after 40 mg peroral dose
Rattus norvegicus [8] = species: Rattus norvegicus; assay: Ovulation inhibitory activity in rats after 100 mg peroral dose
Rattus norvegicus [9] = species: Rattus norvegicus; assay: Ovulation inhibitory activity in rats after 30 mg peroral dose
[10] = molecular target: T1, Progesterone receptor (Oryctolagus cuniculus); assay: Progestational activity by Clauberg test in rabbits as McPhail index after 100 mg peroral dose; assay type: functional; how it was run: as §1
[11] = molecular target: T1, Progesterone receptor (Oryctolagus cuniculus); assay: Progestational activity by Clauberg test in rabbits as McPhail index after 300 mg peroral dose; assay type: functional; how it was run: as §1
[12] = molecular target: T1, Progesterone receptor (Oryctolagus cuniculus); assay: Progestational activity by Clauberg test in rabbits as McPhail index after 30 mg peroral dose; assay type: functional; how it was run: as §1
[13] = molecular target: T3, Androgen receptor (Rattus norvegicus) (UniProt P15207); assay: Antiandrogenic activity as prostate weight after subcutaneous administration compared to Spironolactone; assay type: functional, organism-based; conditions: Prostate gland
T3 sequence (whole entry): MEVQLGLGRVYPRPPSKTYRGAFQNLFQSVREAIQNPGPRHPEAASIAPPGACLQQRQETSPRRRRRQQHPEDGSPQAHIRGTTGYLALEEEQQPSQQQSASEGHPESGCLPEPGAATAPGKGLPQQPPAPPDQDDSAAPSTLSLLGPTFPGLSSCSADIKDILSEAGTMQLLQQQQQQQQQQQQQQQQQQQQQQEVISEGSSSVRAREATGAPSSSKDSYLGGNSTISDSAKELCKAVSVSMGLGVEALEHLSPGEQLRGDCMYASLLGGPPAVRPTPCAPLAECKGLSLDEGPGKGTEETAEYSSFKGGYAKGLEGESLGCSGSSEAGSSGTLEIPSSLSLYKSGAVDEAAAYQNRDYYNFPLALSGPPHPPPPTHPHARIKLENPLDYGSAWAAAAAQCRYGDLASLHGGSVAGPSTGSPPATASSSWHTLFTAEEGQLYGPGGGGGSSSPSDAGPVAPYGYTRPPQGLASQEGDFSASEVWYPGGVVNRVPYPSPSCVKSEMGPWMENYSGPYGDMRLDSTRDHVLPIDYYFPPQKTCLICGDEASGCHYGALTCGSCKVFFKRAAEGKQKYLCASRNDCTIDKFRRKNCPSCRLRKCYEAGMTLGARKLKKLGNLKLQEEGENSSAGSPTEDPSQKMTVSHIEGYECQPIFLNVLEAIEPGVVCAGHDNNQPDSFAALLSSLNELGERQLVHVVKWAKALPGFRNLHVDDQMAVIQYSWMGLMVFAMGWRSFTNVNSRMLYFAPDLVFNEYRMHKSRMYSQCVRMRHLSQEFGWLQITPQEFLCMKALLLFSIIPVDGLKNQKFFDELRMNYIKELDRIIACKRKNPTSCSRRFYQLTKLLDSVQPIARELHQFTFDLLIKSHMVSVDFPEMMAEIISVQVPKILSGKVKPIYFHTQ
How it was run: (§2)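 Castrated male Wistar SPF rats (~100 g) were dosed once daily for 12 days, sc at 1–16 mg/rat or po at 1–100 mg/rat, each with testosterone propionate 0.1 mg/rat sc; controls got Tp alone. On day 13, fresh seminal vesicle and ventral prostate weights were taken as % of Tp control. Relative potency came from regression/covariance analysis.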

[14] = molecular target: T3, Androgen receptor (Rattus norvegicus); assay: Antiandrogenic activity as seminal vesicle weight after subcutaneous administration compared to Spironolactone; assay type: functional, organism-based; how it was run: as §2
[15] = molecular target: T3, Androgen receptor (Rattus norvegicus); assay: Antiandrogenic activity after peroral administration as relative potency compared to Spironolactone; assay type: functional, organism-based; how it was run: as §2

Ratio [1] | Relative potency [3] | McPhail index [4] | McPhail index [5] | McPhail index [6] | SMILES | also measured
18 | 282 | 3.1 | 2.6 | 3.1 | CC(=O)S[C@@H]1CC2=CC(=O)CCC2(C)C2CCC3(C)C(C21)[C@H]1C[C@H]1[C@@]31CCC(=O)O1 (stereo partly drawn) | 
33 | 333 | 2.6 | 1.2 | 1.7 | CC(=O)S[C@@H]1CC2=CC(=O)C=C[C@]2(C)[C@H]2CC[C@@]3(C)[C@@H]([C@@H]4C[C@@H]4[C@@]34CCC(=O)O4)[C@H]12 (stereo in doubt) | McPhail index [10]: 1.6; McPhail index [11]: 2.8; McPhail index [12]: 1; Relative potency [13]: 0.4; Relative potency [14]: 0.2; Relative potency [15]: < 0.1
76 | 115 |  |  |  | CC(=O)S[C@@H]1CC2=CC(=O)C=C[C@]2(C)[C@H]2CC[C@@]3(C)[C@@H]([C@@H]4C[C@@H]4[C@@]34CCC(=O)O4)[C@H]12 (stereo in doubt; 14) | 

Further lines, the molecule ahead of its results:

SMILES | Ratio [1] | Relative potency [3] | McPhail index [4] | McPhail index [5] | McPhail index [6] | also measured
CC(=O)S[C@@H]1CC2=CC(=O)CCC2(C)C2CCC3(C)C(C21)[C@@H]1C[C@@H]1[C@@]31CCC(=O)O1 (stereo partly drawn) | 14 | 186 |  |  |  | McPhail index [2]: 1.6
CC(=O)S[C@@H]1CC2=CC(=O)CC[C@]2(C)[C@H]2CC[C@@]3(C)[C@@H](CC[C@@]34CCC(=O)O4)[C@H]12 [SPIRONOLACTONE] |  |  |  |  |  | Inhibition (Rattus norvegicus [7]): 16%; Inhibition (Rattus norvegicus [8]): 20%
CC(=O)S[C@@H]1CC2=CC(=O)C=C[C@]2(C)[C@H]2CC[C@@]3(C)[C@@H]([C@@H]4C[C@@H]4[C@@]34CCC(=O)O4)[C@H]12 (stereo in doubt) [MESPIRENONE] |  |  |  |  |  | Inhibition (Rattus norvegicus [9]): 0%; Inhibition (Rattus norvegicus [8]): 20%
CC(=O)S[C@@H]1CC2=CC(=O)[C@@H]3C[C@@H]3C2(C)C2CCC3(C)C(C21)[C@@H]1C[C@@H]1[C@@]31CCC(=O)O1 (stereo partly drawn) | 7.8 | 228 | 3.4 | 1 | 1.6 | Inhibition (Rattus norvegicus [7]): 100%
CC(=O)S[C@@H]1CC2=CC(=O)[C@@H]3C[C@@H]3C2(C)C2CCC3(C)C(C21)[C@H]1C[C@H]1[C@@]31CCC(=O)O1 (stereo partly drawn) | 19 | 281 | 3.1 | 2.4 | 3 | Relative potency [13]: 2.4; Relative potency [14]: 1
